According to ChEMBL document CHEMBL1764976, “Small molecule inhibitors of retinoic acid 4-hydroxylase (CYP26): synthesis and biological evaluation of imidazole methyl 3-(4-(aryl-2-ylamino)phenyl)propanoates” (J Med Chem, 2011):
Values belong to the compound of their own block, whether it stands above or below them. Activity calls are given as the source filed them. No cut-off for these calls is given here.

What was measured:
Cytochrome P450 26A1 = target: T1, Cytochrome P450 26A1 (Homo sapiens, UniProt O43174); test: Inhibition of CYP26A1 in human MCF7 cell microsomes using [3H]ATRA after 1 hr by scintillation counting; design: species or system Microsome
T1 sequence (O43174 whole entry): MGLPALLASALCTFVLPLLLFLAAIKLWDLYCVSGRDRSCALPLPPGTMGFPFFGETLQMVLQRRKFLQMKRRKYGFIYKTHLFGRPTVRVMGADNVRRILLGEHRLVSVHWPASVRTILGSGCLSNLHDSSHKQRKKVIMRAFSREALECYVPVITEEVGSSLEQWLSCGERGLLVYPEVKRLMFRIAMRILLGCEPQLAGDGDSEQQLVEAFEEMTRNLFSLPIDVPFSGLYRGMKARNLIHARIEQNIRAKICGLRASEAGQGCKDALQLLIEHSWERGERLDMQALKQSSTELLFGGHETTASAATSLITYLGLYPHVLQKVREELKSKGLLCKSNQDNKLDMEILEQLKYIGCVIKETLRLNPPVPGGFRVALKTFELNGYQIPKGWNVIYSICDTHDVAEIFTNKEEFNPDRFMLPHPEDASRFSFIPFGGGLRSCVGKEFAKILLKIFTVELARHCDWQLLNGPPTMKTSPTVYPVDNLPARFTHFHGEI
Outline: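 Cell-free assay on MCF7 CYP26A1 microsomes with [11,12-3H]all-trans-retinoic acid as substrate. IC50 taken from the best fit of a four-point dose-response curve.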

SH-SY5Y [1] = test: Induction of CYP26A1 mRNA expression in human SH-SY5Y cells at 1 uM after 72 hrs by RT-PCR analysis in presence of 0.1 uM of all-trans retinoic acid; assay type: functional
Outline: (§1)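 SH-SY5Y cells exposed 72 h to test agent at 1 μM alone or with 0.1 μM ATRA. Total RNA extracted, reverse transcribed, and quantified by real-time PCR with TaqMan probes for CYP26A1 and β-actin. CYP26A1 was normalized to β-actin and reported as fold increase over cells given ATRA alone.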

CYP1A2 = target: T2, CYP1A2 (Homo sapiens, UniProt P05177); test: Inhibition of CYP1A2 in human liver microsomes at 0.4 uM; assay type: ADME, Microsome
T2 sequence (P05177 whole entry): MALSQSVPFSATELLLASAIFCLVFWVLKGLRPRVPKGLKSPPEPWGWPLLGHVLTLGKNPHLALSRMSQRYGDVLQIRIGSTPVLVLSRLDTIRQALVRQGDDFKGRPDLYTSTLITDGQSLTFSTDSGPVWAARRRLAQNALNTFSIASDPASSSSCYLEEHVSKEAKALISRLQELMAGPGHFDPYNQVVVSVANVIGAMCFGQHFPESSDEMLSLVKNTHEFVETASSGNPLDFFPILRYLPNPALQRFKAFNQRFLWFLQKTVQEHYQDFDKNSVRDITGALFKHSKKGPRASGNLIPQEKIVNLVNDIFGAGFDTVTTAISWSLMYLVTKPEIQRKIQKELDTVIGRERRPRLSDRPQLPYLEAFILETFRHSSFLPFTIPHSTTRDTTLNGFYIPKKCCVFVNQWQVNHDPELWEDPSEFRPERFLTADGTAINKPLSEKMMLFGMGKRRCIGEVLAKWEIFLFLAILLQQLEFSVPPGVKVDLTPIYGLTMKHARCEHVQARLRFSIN

CYP3A4 = CYP3A4 (Homo sapiens, UniProt P08684); test: Inhibition of CYP3A4 in human liver microsomes at 0.4 uM; assay type: ADME, Microsome
Chain of CYP3A4 (P08684 whole entry): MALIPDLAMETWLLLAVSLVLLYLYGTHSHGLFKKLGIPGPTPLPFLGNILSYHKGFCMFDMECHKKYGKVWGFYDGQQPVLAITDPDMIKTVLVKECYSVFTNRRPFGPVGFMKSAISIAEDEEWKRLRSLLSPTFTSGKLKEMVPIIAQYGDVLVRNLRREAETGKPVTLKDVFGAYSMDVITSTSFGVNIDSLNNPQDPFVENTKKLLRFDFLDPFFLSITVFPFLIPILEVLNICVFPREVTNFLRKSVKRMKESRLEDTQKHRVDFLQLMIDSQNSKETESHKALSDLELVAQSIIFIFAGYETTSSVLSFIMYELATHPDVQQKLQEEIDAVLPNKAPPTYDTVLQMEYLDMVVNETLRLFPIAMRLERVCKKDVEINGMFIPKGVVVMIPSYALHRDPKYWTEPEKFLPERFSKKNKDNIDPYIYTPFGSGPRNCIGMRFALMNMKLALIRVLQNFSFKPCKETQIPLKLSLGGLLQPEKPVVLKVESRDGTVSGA

CYP2C9 = CYP2C9 (Homo sapiens, UniProt P11712); test: Inhibition of CYP2C9 in human liver microsomes at 0.4 uM; assay type: ADME, Microsome
Chain of CYP2C9 (P11712 whole entry): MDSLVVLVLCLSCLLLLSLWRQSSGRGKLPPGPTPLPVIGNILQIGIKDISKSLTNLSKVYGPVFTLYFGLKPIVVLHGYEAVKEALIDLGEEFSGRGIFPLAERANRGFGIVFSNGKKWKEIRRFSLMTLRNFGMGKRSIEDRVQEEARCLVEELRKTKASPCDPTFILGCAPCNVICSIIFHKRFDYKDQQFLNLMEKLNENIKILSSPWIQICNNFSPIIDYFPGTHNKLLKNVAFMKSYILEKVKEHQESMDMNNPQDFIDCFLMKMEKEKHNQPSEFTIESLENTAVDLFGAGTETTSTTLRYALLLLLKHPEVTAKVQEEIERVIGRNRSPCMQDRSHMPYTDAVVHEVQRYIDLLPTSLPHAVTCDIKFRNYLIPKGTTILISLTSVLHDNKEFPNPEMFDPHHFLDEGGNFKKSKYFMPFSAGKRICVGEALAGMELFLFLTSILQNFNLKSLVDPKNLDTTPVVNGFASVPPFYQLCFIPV

CYP2C19 = CYP2C19 (Homo sapiens, UniProt P33261); test: Inhibition of CYP2C19 in human liver microsomes at 0.4 uM; assay type: ADME, Microsome
Chain of CYP2C19 (P33261 whole entry): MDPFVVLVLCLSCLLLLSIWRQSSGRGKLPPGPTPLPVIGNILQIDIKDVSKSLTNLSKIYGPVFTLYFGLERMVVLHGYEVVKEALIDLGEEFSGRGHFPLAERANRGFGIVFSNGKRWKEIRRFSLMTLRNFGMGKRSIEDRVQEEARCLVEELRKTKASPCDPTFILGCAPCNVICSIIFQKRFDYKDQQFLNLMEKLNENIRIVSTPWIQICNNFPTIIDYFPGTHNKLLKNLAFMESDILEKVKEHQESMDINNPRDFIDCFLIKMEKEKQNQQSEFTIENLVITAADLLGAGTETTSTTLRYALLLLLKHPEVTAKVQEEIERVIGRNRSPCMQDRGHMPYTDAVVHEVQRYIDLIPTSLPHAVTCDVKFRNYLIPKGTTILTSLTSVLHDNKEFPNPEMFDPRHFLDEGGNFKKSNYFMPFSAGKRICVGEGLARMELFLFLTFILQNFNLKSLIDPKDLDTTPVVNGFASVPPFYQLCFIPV

CYP2D6 = CYP2D6 (Homo sapiens, UniProt P10635); test: Inhibition of CYP2D6 in human liver microsomes at 0.4 uM; assay type: ADME, Microsome
Chain of CYP2D6 (P10635 whole entry): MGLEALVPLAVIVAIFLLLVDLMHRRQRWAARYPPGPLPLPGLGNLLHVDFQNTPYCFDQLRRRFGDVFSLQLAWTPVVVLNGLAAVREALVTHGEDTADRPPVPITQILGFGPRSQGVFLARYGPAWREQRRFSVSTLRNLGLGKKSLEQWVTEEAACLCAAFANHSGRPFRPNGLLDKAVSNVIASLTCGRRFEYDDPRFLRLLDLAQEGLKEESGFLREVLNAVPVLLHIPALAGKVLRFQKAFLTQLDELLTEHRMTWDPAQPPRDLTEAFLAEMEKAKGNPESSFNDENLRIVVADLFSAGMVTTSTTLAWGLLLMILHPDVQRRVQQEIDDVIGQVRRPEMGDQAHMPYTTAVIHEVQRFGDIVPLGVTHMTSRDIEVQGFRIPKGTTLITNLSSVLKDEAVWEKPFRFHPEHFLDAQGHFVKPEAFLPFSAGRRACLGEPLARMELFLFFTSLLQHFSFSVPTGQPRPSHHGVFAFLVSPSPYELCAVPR

Cytochrome P450 1A2 = target: T3, Cytochrome P450 1A2 (Homo sapiens, UniProt P05177); test: Inhibition of CYP1A2 in human liver microsomes; assay type: ADME, Microsome
T3 sequence (P05177 whole entry): T2 sequence (P05177 whole entry)

Cytochrome P450 2C9 = Cytochrome P450 2C9 (Homo sapiens, UniProt P11712); test: Inhibition of CYP2C9 in human liver microsomes; assay type: ADME, Microsome
Chain of Cytochrome P450 2C9 (P11712 whole entry): as the sequence (P11712 whole entry) above

Cytochrome P450 2D6 = Cytochrome P450 2D6 (Homo sapiens, UniProt P10635); test: Inhibition of CYP2D6 in human liver microsomes; assay type: ADME, Microsome
Chain of Cytochrome P450 2D6 (P10635 whole entry): as the sequence (P10635 whole entry) above

Salmonella typhimurium [2] = test: Mutagenic activity in Salmonella Typhimurium TA98 by Ames test in presence of S9 mixture; assay type: toxicity, organism-based; details: salmonella enterica subsp. enterica serovar typhimurium
Outline: (§2)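 Ames screen with Salmonella typhimurium strains TA98 and TA100, run with and without S-9 mix.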

Salmonella typhimurium [3] = test: Mutagenic activity in Salmonella Typhimurium TA100 by Ames test in presence of S9 mixture; assay type: toxicity, organism-based; details: salmonella enterica subsp. enterica serovar typhimurium; outline: as §2
[4] = Half life in human liver microsomes; assay type: ADME, Microsome
SH-SY5Y [5] = test: Induction of CYP26A1 mRNA expression in human SH-SY5Y cells at 1 uM after 72 hrs by RT-PCR analysis; assay type: functional, cell-based; outline: as §1

SMILES: COC(=O)C(C)(C)C(c1ccc(Oc2ccc3ccccc3c2)cc1)n1ccnc1 (stereo not drawn)
IC50 (Cytochrome P450 26A1): > 1000 nM

SMILES: COC(=O)C(C)(C)C(c1ccc(Nc2ccccc2)cc1)n1ccnc1 (stereo not drawn)
IC50 (Cytochrome P450 26A1): 10 nM
Activity (SH-SY5Y [1]): Active

SMILES: Clc1cccc(C(c2ccc3[nH]cnc3c2)n2ccnc2)c1 (stereo not drawn) [LIAROZOLE]
Activity (SH-SY5Y [5]): inactive
fold change (FC) (SH-SY5Y [1]): 2.3

SMILES: COC(=O)[C@@H](C)[C@H](c1ccc(Nc2ccc3ccccc3c2)cc1)n1ccnc1 (relative stereo)
IC50 (Cytochrome P450 26A1): 140 nM

SMILES: COC(=O)[C@@H](C)[C@H](c1ccc(Nc2ccccc2)cc1)n1ccnc1 (relative stereo)
IC50 (Cytochrome P450 26A1): 40 nM
Activity (SH-SY5Y [1]): Active

SMILES: COC(=O)C(C)(C)C(c1ccc(Nc2nc3ccccc3s2)cc1)n1ccnc1 (stereo not drawn)
IC50 (Cytochrome P450 26A1): 100 nM
inhibition at 0.4 µM (CYP1A2): 38%
inhibition at 0.4 µM (CYP3A4): 46%
inhibition at 0.4 µM (CYP2C9): 87%
inhibition at 0.4 µM (CYP2C19): 91%
inhibition at 0.4 µM (CYP2D6): 11%

SMILES: COC(=O)C(C)(C)C(c1ccc(Nc2ccc3c(c2)OCO3)cc1)n1ccnc1 (stereo not drawn)
IC50 (Cytochrome P450 26A1): 8 nM
Activity (SH-SY5Y [1]): Active

SMILES: COC(=O)[C@H](C)[C@H](c1ccc(Nc2ccccc2)cc1)n1ccnc1 (relative stereo)
IC50 (Cytochrome P450 26A1): 26 nM

Second part, led by results:

IC50 (Cytochrome P450 26A1): 8 nM
SMILES: COC(=O)C(C)(C)C(c1ccc(Nc2ccc3cc(OC)ccc3c2)cc1)n1ccnc1 (stereo not drawn)

IC50 (Cytochrome P450 26A1): 3 nM
inhibition at 0.4 µM (CYP1A2): 21%
inhibition at 0.4 µM (CYP3A4): 60%
inhibition at 0.4 µM (CYP2C9): 41%
inhibition at 0.4 µM (CYP2C19): 11%
inhibition at 0.4 µM (CYP2D6): 25%
IC50 (Cytochrome P450 1A2): 1200 nM
IC50 (Cytochrome P450 2C9): 1500 nM
IC50 (Cytochrome P450 2D6): 600 nM
half-life [4]: 5 h
SMILES: COC(=O)C(C)(C)C(c1ccc(Nc2ccc3ccccc3c2)cc1)n1ccnc1 (stereo not drawn)
fold change (FC) (SH-SY5Y [1]): 5.8
Activity (Salmonella typhimurium [2]): Non-toxic
Activity (Salmonella typhimurium [3]): Non-toxic

IC50 (Cytochrome P450 26A1): 250 nM
SMILES: COC(=O)C(C)(C)C(c1ccc(Nc2ccc(-c3ccccc3)cc2)cc1)n1ccnc1 (stereo not drawn)

IC50 (Cytochrome P450 26A1): 50 nM
SMILES: COC(=O)[C@H](C)[C@H](c1ccc(Nc2ccc3ccccc3c2)cc1)n1ccnc1 (relative stereo)
Activity (SH-SY5Y [1]): Active

IC50 (Cytochrome P450 26A1): 10 nM
inhibition at 0.4 µM (CYP1A2): 31%
inhibition at 0.4 µM (CYP3A4): 84%
inhibition at 0.4 µM (CYP2C9): 45%
inhibition at 0.4 µM (CYP2C19): 13%
inhibition at 0.4 µM (CYP2D6): 55%
SMILES: COC(=O)C(C)(C)C(c1ccc(Nc2nc3ccccc3o2)cc1)n1ccnc1 (stereo not drawn)
Activity (SH-SY5Y [1]): Active

IC50 (Cytochrome P450 26A1): > 1000 nM
SMILES: COC(=O)C(C)(C)C(c1ccc(Cc2ccc3ccccc3c2)cc1)n1ccnc1 (stereo not drawn)

IC50 (Cytochrome P450 26A1): 125 nM
SMILES: CCOc1ccc2ccccc2c1Nc1ccc(C(n2ccnc2)C(C)(C)C(=O)OC)cc1 (stereo not drawn)

IC50 (Cytochrome P450 26A1): 6 nM
inhibition at 0.4 µM (CYP1A2): 15%
inhibition at 0.4 µM (CYP3A4): 75%
inhibition at 0.4 µM (CYP2C9): 48%
inhibition at 0.4 µM (CYP2C19): 49%
inhibition at 0.4 µM (CYP2D6): 53%
SMILES: COC(=O)C(C)(C)C(c1ccc(Nc2cccc3ccccc23)cc1)n1ccnc1 (stereo not drawn)
Activity (SH-SY5Y [1]): Active

IC50 (Cytochrome P450 26A1): 10 nM
IC50 (Cytochrome P450 1A2): 8300 nM
IC50 (Cytochrome P450 2C9): 5900 nM
IC50 (Cytochrome P450 2D6): 3900 nM
SMILES: C[C@H]([C@@H](c1ccc(Nc2nc3ccccc3s2)cc1)n1ccnc1)N(C)C
Activity (SH-SY5Y [5]): inactive
fold change (FC) (SH-SY5Y [1]): 4.7

IC50 (Cytochrome P450 26A1): 3 nM
SMILES: COC(=O)C(C)(C)C(c1ccc(Nc2ccc3cc(O)ccc3c2)cc1)n1ccnc1 (stereo not drawn)
Activity (SH-SY5Y [1]): Active
